Measured values published in ChEMBL document CHEMBL1146537, “Diterpenoids from Tetraclinis articulata that inhibit various human leukocyte functions” (J Nat Prod, 2003).

How the values were obtained:
Neutrophil [1] = experiment: Inhibition of TPA-induced chemiluminescence response in human neutrophils at 10 uM after 7 mins; format: functional
In short: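 Neutrophils (2.5×10^6/mL) with luminol (40 μM), stimulated by TPA (1 μM); light output counted after 7 min, chosen as time of maximal production.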

Neutrophil [2] = experiment: Inhibition of cytochalasin B and fMLP-stimulated human neutrophil degranulation assessed as inhibition of myeloperoxidase release at 10 uM preincubated for 5 mins; format: functional
In short: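 Neutrophils (2.5×10^6 cells/mL) preincubated 5 min at 37 °C with compound in ethanol (ethanol alone for controls). Then stimulated 10 min at 37 °C with cytochalasin B (10 μM) plus fMLP (10 nM).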

Neutrophil [3] = experiment: Inhibition of cytochalasin B and fMLP-stimulated human neutrophil degranulation assessed as inhibition of elastase release at 10 uM preincubated for 5 mins measured after 20 mins; format: functional
In short: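 Neutrophils (2.5×10^6/mL) preincubated 5 min with compound or vehicle, then cytochalasin B (10 μM) + fMLP (10 nM), 10 min, 37 °C. Supernatant after 1200g spin at 4 °C, 10 min, reacted with Boc-L-alanine p-nitrophenyl ester (200 μM) 20 min, 37 °C; p-nitrophenol read at 414 nm. Direct enzyme inhibition checked by 5 min compound preincubation with stimulated supernatant before substrate.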

[4] = Cytotoxicity against human neutrophils up to 10 uM by MTT assay; format: cell-based; settings: neutrophil

`C=C[C@@]1(C)CC[C@H]2[C@](O)(CC[C@@H]3[C@]2(C)CCC[C@@]3(C)C=O)C1` gave an inhibition at 10 µM (Neutrophil [1]) of 30.5%, an inhibition at 10 µM (Neutrophil [2]) of 47.8% and an inhibition at 10 µM (Neutrophil [3]) of 17.8%. The Activity [4] was “Non-toxic”.
`C=C[C@@]1(C)CC[C@H]2[C@](O)(CC[C@H]3[C@](C)(COC(C)=O)CCC[C@@]32C)C1` showed an inhibition at 10 µM (Neutrophil [1]) of 6.5%, an inhibition at 10 µM (Neutrophil [2]) of 55.4% and an inhibition at 10 µM (Neutrophil [3]) of 33.5%. For the same compound, the Activity [4] was “Non-toxic”.
For `C=C[C@@]1(C)CC[C@H]2[C@](O)(CC[C@H]3[C@](C)(CO)CCC[C@@]32C)C1`, the inhibition at 10 µM (Neutrophil [1]) was 1.8%, the inhibition at 10 µM (Neutrophil [2]) was 46.7% and the inhibition at 10 µM (Neutrophil [3]) was 24.1%. For the same compound, the Activity [4] was “Non-toxic”.
